ASAP1 GAP inh: inhibitors of human ASAP1 ArfGAP activity, primary screen, biochemical, fluorescence polarization; Arf-GAP with SH3 domain, ANK repeat and PH domain-containing protein 1 (Homo sapiens), …; inhibition, % at 16.5 µM; 0.19% of 360,000 active; AID 624377, 2012; ASAP1-stimulated ARF1 GTP hydrolysis, GDP FP detection; in the data active = inhibition above about 25%;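 also: 0% = vehicle with enzyme and substrate and 100% = no enzyme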
Target sequence (Q9ULH1 325-724 limits assumed): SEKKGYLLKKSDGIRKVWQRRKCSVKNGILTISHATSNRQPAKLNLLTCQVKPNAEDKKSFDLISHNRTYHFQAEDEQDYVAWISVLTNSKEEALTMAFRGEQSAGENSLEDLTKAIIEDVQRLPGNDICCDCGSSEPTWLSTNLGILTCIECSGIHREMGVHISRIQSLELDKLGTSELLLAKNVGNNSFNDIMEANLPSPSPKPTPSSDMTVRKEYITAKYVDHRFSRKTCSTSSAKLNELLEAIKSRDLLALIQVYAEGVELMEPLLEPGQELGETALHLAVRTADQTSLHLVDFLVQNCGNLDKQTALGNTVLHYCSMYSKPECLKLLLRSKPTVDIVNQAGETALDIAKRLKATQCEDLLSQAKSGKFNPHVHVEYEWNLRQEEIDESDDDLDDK
Rtt109 Vps75: inhibitors of C. albicans Rtt109/Vps75 HAT, primary screen, biochemical, ThioGlo CoA-SH fluorescence, plate reader. Histone acetyltransferase RTT109 (Candida albicans (strain SC5314 / ATCC MYA-2876)), …. purified Rtt109/Vps75, 4 h. inhibition, % at 34.9 µM. 0.16% of 330,000 active;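 active = inhibition of at least 50% in every replicate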
Efflux pump inh: inhibitors of Candida efflux pumps in yeast, primary screen, S. cerevisiae, Nile Red, multiplex; S. cerevisiae Candida pump triplex; inhibition, % at 10 µM; 0.44% of 330,000 active;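 active = plate passing quality check with inhibition over a set limit, or well fluorescence over plate mean plus 4 SD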;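 also: Nile Red retained in pooled yeast measured as flow cytometry median fluorescence; 0% = buffer negative control and 100% = Enniatin B positive control; higher means more Nile Red kept so more efflux inhibition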
FGF22 binding: binders of human FGF22 protein, primary screen, FGF22 synaptogenesis inhibitor project, biophysical, thermal shift, single point; activity (Tm shift, normalised), % at 9.99 µM; 1.5% of 340,000 active; recombinant FGF22 thermal shift, SYPRO orange fluorescence; percent of sucrose octasulfate shift, DMSO zero;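 active = mean Tm shift, scaled 0 neutral to 100 positive control, at about 1.3% or above, every replicate too, limit read from the data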
ARFGAP1 inh: inhibitors of rat ARFGAP1 GAP activity, primary screen, biochemical, fluorescence polarization, GDP tracer; inhibition, % at 16.5 µM; 0.26% of 360,000 active; ADP-ribosylation factor GTPase-activating protein 1 (Rattus norvegicus), Q62848; Arfgap1-stimulated ARF1 GTP hydrolysis, GDP FP detection;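 active = inhibition above a per-plate limit, mean inhibition of low control wells plus 3 SD, cut at about 25% in these data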;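 also: 0% = DMSO wells with enzyme and 100% = wells lacking Arfgap1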
Target sequence (Q62848 1-136 limits assumed): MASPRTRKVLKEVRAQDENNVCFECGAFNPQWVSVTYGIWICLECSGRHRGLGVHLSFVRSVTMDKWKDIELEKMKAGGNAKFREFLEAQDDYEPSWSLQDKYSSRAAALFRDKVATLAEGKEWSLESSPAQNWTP
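Repeats: one replicate per compound; assay system: rat Arfgap1 catalytic domain, aa 1-136; times: enzyme reaction 120 min at 25 °C after 20 min preincubation; detection: FP of antibody-bound GDP Alexa 633 tracer, ex 620/em 688 nm; benchmarks: high control wells lacking Arfgap1, low control full reaction with DMSO; reagent: human ARF1(Δ1-17)-GTP substrate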
* = called active by the depositor. Most compounds without a hit are left out; they make up all but 1.9% or so of the library.

Results for CC(C)(C)OC(=O)NCCCCCc1nnc(SCc2c(F)cccc2Cl)o1 ?
ASAP1 GAP inh: 14; Rtt109 Vps75: 10; Efflux pump inh: 0; FGF22 binding: 0; ARFGAP1 inh: 12

What do the screens show for `COc1ccc(S(=O)(=O)N(C)C[C@@H]2OCCCC[C@H](C)Oc3ccc(NS(=O)(=O)c4ccc(Cl)cc4)cc3C(=O)N([C@H](C)CO)C[C@H]2C)cc1`?
FGF22 binding: 1

How did COCCCNC(=O)CN(CCc1ccccc1)S(=O)(=O)c1ccc(C)cc1 do in these assays?
ASAP1 GAP inh: 15; Rtt109 Vps75: -1; Efflux pump inh: 0; FGF22 binding: 44*; ARFGAP1 inh: -1

Results for O=C(NCCc1ccccc1)C1CCN(C2CCN(Cc3ccco3)CC2)CC1 ?
ASAP1 GAP inh: 11; Rtt109 Vps75: 14; Efflux pump inh: 0; FGF22 binding: 0; ARFGAP1 inh: -6

Results for O=C(CN1CCCC1)Nc1ccccc1C(=O)c1ccccc1 ?
ASAP1 GAP inh: -10; Rtt109 Vps75: 2; Efflux pump inh: 0; FGF22 binding: 0; ARFGAP1 inh: 1

What do the screens show for `O=C(O)CSCC(=O)Nc1cc(C(F)(F)F)ccc1Cl`?
ASAP1 GAP inh: 7; Rtt109 Vps75: 66*; Efflux pump inh: 0; ARFGAP1 inh: 18

Results for CC(C)(C)c1ccc(OCCNC(=O)Cc2ccc(F)cc2)cc1 ?
ASAP1 GAP inh: -8; Rtt109 Vps75: -4; Efflux pump inh: -6; FGF22 binding: 1.6*; ARFGAP1 inh: -3

Results for CC(C)Cc1nn2c(N)c(/C=C3\C=Nc4ccccc43)c(=O)nc2s1 ?
ASAP1 GAP inh: 3; Rtt109 Vps75: -7; Efflux pump inh: 0; FGF22 binding: 1.5*; ARFGAP1 inh: -1

How did CCOC(=O)C1CCN(C(=O)COc2ccc([N+](=O)[O-])cc2)CC1 do in these assays?
ASAP1 GAP inh: -3; Rtt109 Vps75: 3; Efflux pump inh: 0; FGF22 binding: 43*; ARFGAP1 inh: 1

How did Cc1ccc(S(=O)(=O)Nc2cccc3c2O[C@@H](CN(C)S(=O)(=O)c2cn(C)cn2)[C@H](C)CN([C@H](C)CO)C3=O)cc1 do in these assays?
FGF22 binding: 0

What do the screens show for `COc1ccc(NC(=S)NCCCN2CCCC2=O)c(OC)c1`?
ASAP1 GAP inh: 1; Rtt109 Vps75: 23; Efflux pump inh: 0; FGF22 binding: 0; ARFGAP1 inh: 9

Results for C/C(=N\NC(=O)c1cccc(N/N=C(\C)c2cc(O)ccc2O)c1)c1cc(O)ccc1O ?
ASAP1 GAP inh: 1; Rtt109 Vps75: 11; Efflux pump inh: 0; FGF22 binding: 43*; ARFGAP1 inh: 13

How did COc1ccc(C(=O)Nc2cccc(-c3nc4ncccc4o3)c2C)cc1 do in these assays?
ASAP1 GAP inh: 7; Rtt109 Vps75: -1; Efflux pump inh: 0; ARFGAP1 inh: 1

What do the screens show for `CC1CCCN(C(=O)COc2ccc(NC(=O)c3cccs3)cc2)C1` (configuration not stated)?
ASAP1 GAP inh: 1; Rtt109 Vps75: 0; Efflux pump inh: 0; FGF22 binding: 44*; ARFGAP1 inh: 2

Results for COc1ccc(OC)c(NC(=O)COC(=O)c2ccc(S(=O)(=O)N3CCCCC3)cc2)c1 ?
ASAP1 GAP inh: -4; FGF22 binding: 45*; ARFGAP1 inh: 7

Results for Cc1cccc(OC(C)C(=O)OCC(=O)N2CCN(c3ccccc3)CC2)c1 (configuration not stated) ?
ASAP1 GAP inh: 3; Rtt109 Vps75: -1; Efflux pump inh: 0; FGF22 binding: 44*; ARFGAP1 inh: 1

Results for COCC(=O)Nc1ccc2c(c1)C(=O)N(C)[C@@H]1CC[C@H](CC(=O)Nc3cn(C)nc3C)O[C@@H]1CO2 ?
FGF22 binding: 0

Results for O=C(C1CCOCC1)N1C[C@H]2[C@@H](c3ccccc31)[C@@H](CO)N2C(=O)Nc1ccccc1F ?
FGF22 binding: 0

Results for CC(C)c1ccc(NC(=O)CNS(=O)(=O)c2ccc(F)cc2)cc1 ?
ASAP1 GAP inh: 9; Rtt109 Vps75: -2; Efflux pump inh: 0; FGF22 binding: 43*; ARFGAP1 inh: 14

How did O=C(C[C@@H]1CC[C@H]2[C@@H](COC[C@@H](O)CN2S(=O)(=O)c2cccc(Cl)c2)O1)Nc1ccccc1 do in these assays?
FGF22 binding: 1

What do the screens show for `O=C(CCl)Nc1cn(-c2ccccc2)nc1-c1ccccc1`?
ASAP1 GAP inh: 2; Rtt109 Vps75: 0; Efflux pump inh: 0; FGF22 binding: 43*; ARFGAP1 inh: 5

What do the screens show for `COc1ccc(-c2cc3ccccc3cn2)cc1`?
ASAP1 GAP inh: -2; Rtt109 Vps75: 3; Efflux pump inh: 0; FGF22 binding: 44*; ARFGAP1 inh: 1

Results for CCCCCC1(C(=O)OCC)CC(CSC(=N)N)OC1=O (configuration not stated) ?
ASAP1 GAP inh: 8; Rtt109 Vps75: -7; Efflux pump inh: 0; FGF22 binding: 44*; ARFGAP1 inh: 3

What do the screens show for `O=C(Nc1cccc(F)c1)N[C@H]1CC[C@@H](CCNS(=O)(=O)c2cccc(Cl)c2)O[C@@H]1CO`?
FGF22 binding: 0

How did CCc1nc2ccccc2n1CC(O)COc1ccc(NC(C)=O)cc1 (configuration not stated) do in these assays?
ASAP1 GAP inh: -1; Efflux pump inh: 0; ARFGAP1 inh: -4

What do the screens show for `CC(C)Cn1c(N)c(C(=O)COC(=O)c2ccc([N+](=O)[O-])o2)c(=O)n(C)c1=O`?
ASAP1 GAP inh: 13; Rtt109 Vps75: -2; Efflux pump inh: 0; FGF22 binding: 43*; ARFGAP1 inh: 23

What do the screens show for `O=C(Cc1ccc(F)cc1)NC1CCSC1=O` (configuration not stated)?
ASAP1 GAP inh: 2; Rtt109 Vps75: -8; Efflux pump inh: 0; FGF22 binding: 43*; ARFGAP1 inh: 0

What do the screens show for `COc1cccc(C2(O)CC(C(F)(F)F)=NN2C(=O)c2ccccn2)c1` (configuration not stated)?
ASAP1 GAP inh: 0; Rtt109 Vps75: -21; Efflux pump inh: 0; FGF22 binding: 43*; ARFGAP1 inh: -2

What do the screens show for `Cc1cnc(C(=O)OCC(=O)N(C(C)C)C(C)C)cn1`?
ASAP1 GAP inh: -4; Rtt109 Vps75: 1; Efflux pump inh: 0; ARFGAP1 inh: -4

How did Cc1cccc(NC(=O)COc2ccc(/C=C\c3[nH]c(=O)[nH]c(=O)c3[N+](=O)[O-])cc2)c1 do in these assays?
ASAP1 GAP inh: -8; Rtt109 Vps75: 7; Efflux pump inh: 0; FGF22 binding: 44*; ARFGAP1 inh: -26

How did O=C(Cc1ccc(Cl)c(Cl)c1)Nc1cccc2ncccc12 do in these assays?
ASAP1 GAP inh: 4; Rtt109 Vps75: -9; Efflux pump inh: 0; FGF22 binding: 43*; ARFGAP1 inh: 2
